ChEMBL document CHEMBL4406923, “New Potent DOT1L Inhibitors for in Vivo Evaluation in Mouse” (ACS Med Chem Lett, 2019)
The source made the active and inactive calls. The calls are words filed in the database; no cut-off is given here.

Assays:
[1] = molecular target: T1, Histone-lysine N-methyltransferase, H3 lysine-79 specific (Homo sapiens, UniProt Q8TEK3); test: Inhibition of 0.5 nM DOT1L (2 to 416 residues) (unknown origin) using biotinylated nucleosome as substrate and [3H]SAM as co-factor preincubated for 30 mins followed by substrate and cofactor addition and measured after 90 mins by scintillation proximity assay
Target sequence in this assay (Q8TEK3 whole entry, the tested form may be a part): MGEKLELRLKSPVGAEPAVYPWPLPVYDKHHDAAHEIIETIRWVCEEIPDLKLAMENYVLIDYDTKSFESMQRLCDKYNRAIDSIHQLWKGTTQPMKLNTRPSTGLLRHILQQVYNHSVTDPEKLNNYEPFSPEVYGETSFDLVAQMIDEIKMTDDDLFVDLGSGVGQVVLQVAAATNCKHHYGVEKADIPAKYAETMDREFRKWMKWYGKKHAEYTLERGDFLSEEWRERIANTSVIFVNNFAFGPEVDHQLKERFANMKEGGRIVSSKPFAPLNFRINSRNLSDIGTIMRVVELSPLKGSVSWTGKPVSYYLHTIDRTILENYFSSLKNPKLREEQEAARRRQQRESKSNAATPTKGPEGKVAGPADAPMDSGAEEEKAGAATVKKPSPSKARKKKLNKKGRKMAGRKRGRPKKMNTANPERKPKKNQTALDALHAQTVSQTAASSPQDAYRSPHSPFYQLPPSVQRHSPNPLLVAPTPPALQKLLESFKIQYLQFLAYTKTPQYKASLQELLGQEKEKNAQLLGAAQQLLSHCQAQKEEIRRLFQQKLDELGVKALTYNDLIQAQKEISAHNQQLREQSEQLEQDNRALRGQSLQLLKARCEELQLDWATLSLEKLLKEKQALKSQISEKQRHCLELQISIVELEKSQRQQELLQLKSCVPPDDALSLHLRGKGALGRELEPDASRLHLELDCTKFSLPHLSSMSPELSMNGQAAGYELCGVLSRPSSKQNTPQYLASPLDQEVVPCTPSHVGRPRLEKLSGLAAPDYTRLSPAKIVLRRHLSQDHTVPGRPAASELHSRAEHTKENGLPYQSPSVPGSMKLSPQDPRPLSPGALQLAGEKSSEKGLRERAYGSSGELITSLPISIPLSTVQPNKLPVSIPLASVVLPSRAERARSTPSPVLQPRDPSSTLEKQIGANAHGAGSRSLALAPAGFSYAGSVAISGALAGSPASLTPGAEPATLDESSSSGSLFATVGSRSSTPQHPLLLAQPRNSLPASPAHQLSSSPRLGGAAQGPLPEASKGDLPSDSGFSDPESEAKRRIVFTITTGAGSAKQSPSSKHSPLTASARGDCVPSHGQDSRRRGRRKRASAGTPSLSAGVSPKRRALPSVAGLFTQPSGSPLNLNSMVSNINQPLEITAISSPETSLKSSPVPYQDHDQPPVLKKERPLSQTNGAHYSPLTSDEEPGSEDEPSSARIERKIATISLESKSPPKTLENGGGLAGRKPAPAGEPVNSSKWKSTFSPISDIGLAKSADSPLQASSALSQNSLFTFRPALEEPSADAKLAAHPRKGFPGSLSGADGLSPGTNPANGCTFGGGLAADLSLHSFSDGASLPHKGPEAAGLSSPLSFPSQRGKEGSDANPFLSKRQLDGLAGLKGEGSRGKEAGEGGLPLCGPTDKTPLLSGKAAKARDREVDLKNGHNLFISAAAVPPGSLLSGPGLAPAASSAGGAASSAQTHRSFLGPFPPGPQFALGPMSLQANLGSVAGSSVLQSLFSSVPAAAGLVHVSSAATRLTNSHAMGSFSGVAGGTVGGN

[2] = Intrinsic clearance in rat liver microsomes; type: ADME, Microsome; details: read-out: CLH
[3] = molecular target: T1, Histone-lysine N-methyltransferase, H3 lysine-79 specific; test: Inhibition of 0.05 nM DOT1L (2 to 416 residues) (unknown origin) using biotinylated nucleosome as substrate and [3H]SAM as co-factor preincubated for 30 mins followed by substrate and cofactor addition and measured after 180 mins by scintillation proximity assay
Target sequence in this assay (Q8TEK3 whole entry, the tested form may be a part): as above

[4] = molecular target: T1, Histone-lysine N-methyltransferase, H3 lysine-79 specific; test: Inhibition of DOT1L in human HeLa cells assessed as reduction in H3K79 dimethylation measured after 72 hrs by ELISA; type: cell-based
Target sequence in this assay (Q8TEK3 whole entry, looked up, the tested form may be a part): as the sequence (Q8TEK3 whole entry, the tested form may be a part) above

[5] = molecular target: T1, Histone-lysine N-methyltransferase, H3 lysine-79 specific; test: Inhibition of DOT1L in human MOLM13 cells assessed as reduction in HOXA9 gene expression incubated for 72 hrs by bright-glo luciferase reporter gene assay; type: cell-based
Target sequence in this assay (Q8TEK3 whole entry, looked up, the tested form may be a part): as the sequence (Q8TEK3 whole entry, the tested form may be a part) above

[6] = Oral bioavailability in Sprague-Dawley Crl:CD(SD) rat at 3 mg/kg measured upto 24 hrs by LC-MS/MS analysis; type: ADME, organism-based; details: in vivo
[7] = Oral bioavailability in C57BL/6 mouse at 3 mg/kg measured upto 24 hrs by LC-MS/MS analysis; type: ADME, organism-based; details: in vivo
MV4-11 [8] = test: Antitumor activity against human MV4-11 cells xenografted in C57BL/6 mouse assessed as tumor growth inhibition at 200 mg/kg, administered twice daily for 23 days; type: functional, organism-based
In short: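 Mice bearing subcutaneous MV4-11 xenografts were treated for 23 days at 200 mg/kg twice daily. Tumor growth inhibition was assessed against control.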

Mus musculus [9] = test: In vivo inhibition of DOT1L in C57BL/6 mouse xenografted with human MV4-11 cells assessed as reduction in HOXA9 gene expression at 200 mg/kg, administered twice daily for 23 days by qPCR analysis; type: functional, organism-based
Mus musculus [10] = test: In vivo inhibition of DOT1L in C57BL/6 mouse xenografted with human MV4-11 cells assessed as reduction in MEIS1 gene expression at 200 mg/kg, administered twice daily for 23 days by qPCR analysis; type: functional, organism-based
Mus musculus [11] = test: In vivo inhibition of DOT1L in C57BL/6 mouse xenografted with human MV4-11 cells assessed as reduction in H3K79 dimethylation at 200 mg/kg, administered twice daily for 23 days by ELISA relative to control; type: functional; details: 552 h
MV4-11 [12] = test: Antitumor activity against human MV4-11 cells xenografted in sc dosed C57BL/6 mouse assessed as reduction in tumor growth at => MTD; type: functional, organism-based
[13] = Lipophilicity, log D of the compound at pH 7.4; type: physicochemical; details: buffer
[14] = Drug uptake in C57BL/6 mouse at 50 mg/kg, sc administered twice daily for 7 days; type: ADME, organism-based; details: in vivo, 168 h
[15] = Toxicity in NOD-SCID mouse xenografted with human MV4-11 cells assessed as change in body weight at 75 mg/kg, sc administered qd for 20 days; details: in vivo, 480 h
[16] = Toxicity in NOD-SCID mouse xenografted with human MV4-11 cells assessed as change in body weight at 75 mg/kg, sc administered bid for 20 days; details: in vivo, 480 h
MV4-11 [17] = test: Antitumor activity against human MV4-11 cells xenografted in NOD-SCID mouse assessed as tumor growth inhibition at 75 mg/kg, sc qd administered for 20 days
MV4-11 [18] = test: Antitumor activity against human MV4-11 cells xenografted in NOD-SCID mouse assessed as tumor growth inhibition at 75 mg/kg, sc administered bid for 20 days; details: MV4-11, sc, 480 h, read-out: TGI
Mus musculus [19] = test: In vivo inhibition of DOT1L in NOD-SCID mouse xenografted with human MV4-11 cells assessed as reduction in H3K79 dimethylation at 75 mg/kg, sc administered bid for 20 days
Mus musculus [20] = test: In vivo inhibition of DOT1L in NOD-SCID mouse xenografted with human MV4-11 cells assessed as reduction in H3K79 dimethylation at 75 mg/kg, sc administered twice daily for 20 days
Mus musculus [21] = test: In vivo inhibition of DOT1L in NOD-SCID mouse xenografted with human MV4-11 cells assessed as reduction in H3K79 dimethylation at 75 mg/kg, sc administered once daily for 20 days by ELISA
Mus musculus [22] = test: In vivo inhibition of DOT1L in NOD-SCID mouse xenografted with human MV4-11 cells assessed as reduction in HOXA9 gene expression at 75 mg/kg, sc administered qd for 20 days by qPCR analysis; details: MV4-11, sc, 480 h
Mus musculus [23] = test: In vivo inhibition of DOT1L in NOD-SCID mouse xenografted with human MV4-11 cells assessed as reduction in MEIS1 gene expression at 75 mg/kg, sc administered qd for 20 days by qPCR analysis; details: MV4-11, sc, 480 h
Mus musculus [24] = test: In vivo inhibition of DOT1L in NOD-SCID mouse xenografted with human MV4-11 cells assessed as reduction in HOXA9 gene expression at 75 mg/kg, sc administered bid for 20 days by qPCR analysis; details: MV4-11, sc, 480 h
Mus musculus [25] = test: In vivo inhibition of DOT1L in NOD-SCID mouse xenografted with human MV4-11 cells assessed as reduction in MEIS1 gene expression at 75 mg/kg, sc administered bid for 20 days by qPCR analysis; details: MV4-11, sc, 480 h
[26] = Cmax in C57BL/6 mouse at 100 mg/kg, po administered as single dose; type: ADME, organism-based; design: dose 100 mg/kg, route oral; details: in vivo
[27] = AUC (0 to 12 hrs) in C57BL/6 mouse at 100 mg/kg, po administered as single dose; type: ADME, organism-based; design: dose 100 mg/kg, time < 12 hr, route oral; details: in vivo
[28] = Cmax in C57BL/6 mouse at 100 mg/kg, po bid for 20 days; type: ADME, organism-based; design: dose 100 mg/kg, route oral; details: in vivo
[29] = AUC (0 to 12 hrs) in C57BL/6 mouse at 100 mg/kg, po bid for 20 days; type: ADME, organism-based; design: dose 100 mg/kg, time < 12 hr, route oral; details: in vivo
[30] = Induction of CYP3A4 in rat hepatocytes; type: ADME, cell-based
Cytochrome P450 3A4 = Cytochrome P450 3A4 (Homo sapiens, UniProt P08684); test: Induction of CYP3A4 in human hepatocytes; type: ADME, cell-based
Cytochrome P450 3A4, sequence (P08684 whole entry): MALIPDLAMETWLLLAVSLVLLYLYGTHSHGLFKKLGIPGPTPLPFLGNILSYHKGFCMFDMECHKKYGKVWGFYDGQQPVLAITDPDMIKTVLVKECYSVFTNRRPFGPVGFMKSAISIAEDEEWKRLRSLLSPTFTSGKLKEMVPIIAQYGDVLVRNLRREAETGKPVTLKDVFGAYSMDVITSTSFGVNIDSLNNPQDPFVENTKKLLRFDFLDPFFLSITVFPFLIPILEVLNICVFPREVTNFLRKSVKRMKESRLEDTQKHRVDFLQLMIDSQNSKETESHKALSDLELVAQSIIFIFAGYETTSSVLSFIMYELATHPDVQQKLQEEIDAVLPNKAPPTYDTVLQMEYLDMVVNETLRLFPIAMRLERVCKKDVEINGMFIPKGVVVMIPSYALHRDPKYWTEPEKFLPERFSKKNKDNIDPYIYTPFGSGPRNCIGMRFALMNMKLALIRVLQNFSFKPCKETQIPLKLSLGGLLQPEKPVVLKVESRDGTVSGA

CS(=O)(=O)c1ccc(NC(c2cccc(Cl)c2)c2ccccn2)c([N+](=O)[O-])c1 (racemic)
IC50 [1]: 4600 nM

CS(=O)(=O)c1ccc(N[C@@H](c2cccc(Cl)c2)c2ccccn2)c(Nc2ncccn2)c1
IC50 [1]: 270 nM
microsomal CLint [2]: 553 µL/min/mg

CS(=O)(=O)c1ccc(N[C@H](c2ccccn2)c2cccc(Cl)c2F)c(Nc2nccc(C(N)=O)n2)c1
IC50 [1]: 3.9 nM
IC50 [3]: 2.1 nM
ED50 [4]: 300 nM
ED50 [5]: 4500 nM
bioavailability [6]: 36%
bioavailability [7]: 26%
TGI (MV4-11 [8]): inactive
inhibition (Mus musculus [9]): inactive
inhibition (Mus musculus [10]): inactive
inhibition in vivo at 200 mg/kg (Mus musculus [11]): 50%

COc1nc(Nc2cc(S(C)(=O)=O)ccc2N[C@@H](c2cccc3c2OC(F)(F)O3)c2ncccc2Cl)nc(OC)n1
IC50 [3]: 0.19 nM
ED50 [4]: 12 nM
ED50 [5]: 170 nM

NS(=O)(=O)c1ccc(NC(c2ccccc2)c2ccccc2)c([N+](=O)[O-])c1
IC50 [1]: 8500 nM

CC(C)N(C[C@H]1O[C@@H](n2cnc3c(N)ncnc32)[C@H](O)[C@@H]1O)[C@H]1C[C@@H](CCc2nc3cc(C(C)(C)C)ccc3[nH]2)C1
Activity (MV4-11 [12]): inactive

CS(=O)(=O)c1ccc(N[C@H](c2ccccn2)c2cccc(Cl)c2F)c(Nc2ncccn2)c1
IC50 [1]: 97 nM
microsomal CLint [2]: 50 µL/min/mg

CS(=O)(=O)c1ccc(N[C@@H](c2cccc(Cl)c2F)c2ncccc2F)c(Nc2ncccn2)c1
IC50 [1]: 16 nM

COc1nc(N)nc(Nc2cc(S(N)(=O)=O)ccc2N[C@@H](c2cccc3c2OC(F)(F)O3)c2ncccc2Cl)n1
IC50 [3]: 0.17 nM
ED50 [4]: 2.9 nM
ED50 [5]: 30 nM
logD [13]: 3.5
Drug uptake [14]: Active
Activity [15]: Non-Toxic
Activity [16]: Non-Toxic
TGI (MV4-11 [17]): inactive
inhibition in vivo at 75 mg/kg (MV4-11 [18]): 73%
inhibition (Mus musculus [19]): Active
inhibition (Mus musculus [20]): Active
inhibition (Mus musculus [21]): Active
inhibition in vivo at 75 mg/kg (Mus musculus [22]): 25%
inhibition in vivo at 75 mg/kg (Mus musculus [23]): 53%
inhibition in vivo at 75 mg/kg (Mus musculus [24]): 53%
inhibition in vivo at 75 mg/kg (Mus musculus [25]): 74%

COc1nc(Nc2cc(S(C)(=O)=O)ccc2N[C@@H](c2cccc(Cl)c2F)c2ncccc2F)nc(OC)n1
IC50 [3]: 0.59 nM
ED50 [4]: 43 nM
Cmax [26]: 24 µM
AUC(0-t) at 12 h [27]: 216 µM·h
Cmax [28]: 12 µM
AUC at 12 h [29]: 47 µM·h
Activity [30]: Active
Activity (Cytochrome P450 3A4): Active

CS(=O)(=O)c1ccc(N[C@H](c2cccc(Cl)c2)c2ccccn2)c(Nc2ncccn2)c1
IC50 [1]: 22800 nM
